In ChEMBL document CHEMBL3421632, “Rational design of triazololipopeptides analogs of kisspeptin inducing a long-lasting increase of gonadotropins” (J Med Chem, 2015):
Activity calls are given as the source filed them. The calls are words filed in the database; no cut-off is given here. *1 amine or outer side, *2 acyl side, *3 side chain or, on linkers, in order; H or OH if unused. Where a SMILES comes first, the peptide text is derived from it. Side-chain parts run from the residue outwards. [ ]: non-standard residue; d: D form. The star is where a group is joined. Glyψ(1,4-Tz)Leu = CC(C)C[C@@H](C(=O)[*:2])n1cc(CN[*:1])nn1; γGlu = O=C(O)[C@H](CCC(=O)[*:2])N[*:1]; Palmitoyl = CCCCCCCCCCCCCCCC(=O)*; azaGly = NNC(=O)O

Experiments:
KiSS-1 receptor = KiSS-1 receptor (Homo sapiens, UniProt Q969F8); test: Agonist activity at human wild-type KISS1R expressed in HEK293 cells assessed as induction of intracellular Ca2+ mobilization after 30 mins by Fluo4 NW Ca2+ assay; type: functional, cell-based
Outline: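 HEK293 stably expressing HA-tagged wild-type human KISS1R, plated 40 000 cells/well 48 h prior. Loaded with Fluo4 NW dye 30 min at 37 °C plus 30 min at rt. Basal read 5× at 7 s intervals, compound added (final 1 pM–1 μM), Ca2+ followed 7 min. Mean basal subtracted, AUC plotted against concentration, sigmoid fit gives EC50. Nontransfected HEK293 served as control.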

[1] = Stability in Ile-de-France ewe serum assessed as intact compound level at 50 uM incubated for 6 hrs by HPLC method; type: ADME, cell-free, Ovis aries; settings: female, sheep, read-out: Stability
Outline: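 Ile-de-France ewe serum, stored at −20 °C and preheated 30 min at 39 °C. Peptide at 50 μM final, with L-phenylalaninol internal calibrator, incubated at 39 °C. Proteins precipitated with MeCN and spun; supernatant run on RP-HPLC (2–52% MeCN/0.1% TFA over 5 min, UV 214 nm, plus MS). Intact peak given as % of t = 0 area; five independent experiments.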

[2] = Drug metabolism in Ile-de-France ewe serum assessed as cleavage at C and N-termini of azaGly bond at 50 uM incubated for 6 hrs by LC-MS method; type: ADME, cell-free, Ovis aries; settings: sheep
[3] = Drug metabolism in Ile-de-France ewe serum treated with 50 uM Ac-Tyr-Asn-Trp-Asn-Ser-Phe-azaGly-Leu-Arg-Tyr-NH2 assessed as retention time incubated for 6 hrs by LC-MS method; type: ADME, cell-free, Ovis aries; settings: sheep
Ovis aries [4] = test: Increase in time duration of increase of plasma LH level in anoestrus Ile-de-France ewe at 15 nmol, iv by radioimmunoassay; type: functional
Outline: (§1)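 Intact acyclic anoestrous Ile-de-France ewes (3–5 y, 55–70 kg), jugular catheter placed the day before. Single iv bolus of 1–15 nmol/ewe. Basal LH taken every 10 min for 30 min, then every 10 min for 2 h, every 20 min for 4 h, then hourly. Plasma LH by RIA (1051-CY-LH standard, sensitivity 0.1 ng/mL). Peak, duration and AUC derived; mean ± SEM, N = 4–6.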

Ovis aries [5] = test: Increase in maximal amplitude of plasma LH level in anoestrus Ile-de-France ewe at 1 to 15 nmol, iv by radioimmunoassay; type: functional, organism-based; outline: as §1
Ovis aries [6] = test: Increase in time duration of increase of plasma LH level in anoestrus Ile-de-France ewe at 1 to 15 nmol, iv by radioimmunoassay; type: functional, organism-based; outline: as §1
Ovis aries [7] = test: Increase in total plasma LH level in anoestrus Ile-de-France ewe at 1 to 15 nmol, iv by radioimmunoassay; type: functional, organism-based; outline: as §1
Ovis aries [8] = test: Increase in peak plasma LH level in anoestrus Ile-de-France ewe at 1 nmol, iv by radioimmunoassay (reference value: 0.3 +/- 0.09 ng/ml); type: functional; outline: as §1
Ovis aries [9] = test: Increase in peak plasma LH level in anoestrus Ile-de-France ewe at 5 nmol, iv by radioimmunoassay (reference value: 0.2 +/- 0.09 ng/ml); type: functional; outline: as §1
Ovis aries [10] = test: Increase in peak plasma LH level in anoestrus Ile-de-France ewe at 15 nmol, iv by radioimmunoassay (reference value: 0.3 +/- 0.15 ng/ml); type: functional; outline: as §1
Ovis aries [11] = test: Increase in peak plasma LH level in anoestrus Ile-de-France ewe at 5 nmol, iv by radioimmunoassay relative to untreated control; type: functional; outline: as §1
Ovis aries [12] = test: Increase in peak plasma LH level in anoestrus Ile-de-France ewe at 15 nmol, iv by radioimmunoassay relative to untreated control; type: functional; outline: as §1
Ovis aries [13] = test: Increase in total plasma LH level in anoestrus Ile-de-France ewe at 1 nmol, iv by radioimmunoassay; type: functional; outline: as §1
Ovis aries [14] = test: Increase in total plasma LH level in anoestrus Ile-de-France ewe at 15 nmol, iv by radioimmunoassay; type: functional; outline: as §1
Ovis aries [15] = test: Increase in FSH level in anoestrus Ile-de-France ewe at 1 nmol, iv by radioimmunoassay; type: functional, organism-based
Outline: (§2)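 Intact acyclic anoestrous Ile-de-France ewes (3–5 y, 55–70 kg), jugular catheter placed the day before. Single iv bolus. Basal sampled every 10 min for 30 min, then every 10 min for 2 h, every 20 min for 4 h, then hourly. Plasma FSH measured by RIA with Tucker reagents (sensitivity 0.1 ng/mL), AUC computed; mean ± SEM, N = 4–6.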

Ovis aries [16] = test: Increase in FSH level in anoestrus Ile-de-France ewe at 5 nmol, iv by radioimmunoassay; type: functional, organism-based; outline: as §2
Ovis aries [17] = test: Increase in FSH level in anoestrus Ile-de-France ewe at 15 nmol, iv by radioimmunoassay; type: functional, organism-based; outline: as §2
[18] = target: Neuropeptide FF receptor 1 (Homo sapiens, UniProt Q9GZQ6); test: Agonist activity at human NPFF1R expressed in CHO cells assessed as effect on forskolin-induced cAMP accumulation after 15 mins by luminescence based assay; type: functional, cell-based
Outline: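 CHO cells stably expressing hNPFF1R (Gαi-coupled), transfected with GloSensor; seeded 30 000 cells/well 24 h before, PBS-washed twice, loaded with GloSensor cAMP reagent 2 h. Compound added, luminescence read 15 min, then 300 nM forskolin + 0.25 mM IBMX added and read a further 120 min. Signal AUC plotted against concentration, sigmoid fit for EC50.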

Homo sapiens = species: Homo sapiens; test: Selectivity index, ratio of EC50 for human NPFF1R to EC50 for human wild-type KISS1R

Sequence of KiSS-1 receptor (Q969F8 whole entry): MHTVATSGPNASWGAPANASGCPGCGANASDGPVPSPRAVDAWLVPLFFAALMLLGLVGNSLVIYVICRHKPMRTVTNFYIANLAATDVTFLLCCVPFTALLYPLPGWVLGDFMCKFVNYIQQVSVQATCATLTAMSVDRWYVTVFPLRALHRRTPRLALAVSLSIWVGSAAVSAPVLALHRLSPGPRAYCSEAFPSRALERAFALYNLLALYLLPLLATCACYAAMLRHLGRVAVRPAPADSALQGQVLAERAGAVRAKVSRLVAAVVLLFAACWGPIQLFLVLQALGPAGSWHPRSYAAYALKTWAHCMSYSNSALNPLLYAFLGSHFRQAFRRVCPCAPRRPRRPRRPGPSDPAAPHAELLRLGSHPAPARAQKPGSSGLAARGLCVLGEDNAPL
Sequence of Neuropeptide FF receptor 1 (Q9GZQ6 whole entry): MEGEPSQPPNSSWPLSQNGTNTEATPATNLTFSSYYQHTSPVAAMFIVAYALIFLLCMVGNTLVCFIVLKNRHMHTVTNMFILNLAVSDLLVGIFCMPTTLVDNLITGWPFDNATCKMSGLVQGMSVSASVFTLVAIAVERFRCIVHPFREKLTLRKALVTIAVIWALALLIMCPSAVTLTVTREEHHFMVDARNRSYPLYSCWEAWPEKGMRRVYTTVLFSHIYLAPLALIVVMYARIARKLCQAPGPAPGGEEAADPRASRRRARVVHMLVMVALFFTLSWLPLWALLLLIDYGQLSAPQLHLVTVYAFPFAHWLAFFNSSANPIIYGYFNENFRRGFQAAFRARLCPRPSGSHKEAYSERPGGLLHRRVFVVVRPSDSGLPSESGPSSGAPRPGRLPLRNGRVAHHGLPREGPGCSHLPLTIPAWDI

Which results are given for `CC(=O)N[C@@H](Cc1ccc(O)cc1)C(=O)N[C@@H](CC(N)=O)C(=O)N[C@@H](Cc1c[nH]c2ccccc12)C(=O)N[C@@H](CC(N)=O)C(=O)N[C@@H](CO)C(=O)N[C@@H](Cc1ccccc1)c1cn(Cc2cn([C@@H](CC(C)C)C(=O)N[C@@H](CCCNC(=N)N)C(=O)N[C@@H](Cc3ccc(O)cc3)C(N)=O)nn2)nn1`?
EC50 (KiSS-1 receptor): 120 nM; remaining at 6 h, 50 µM [1]: 50.7%

Which EC50 (KiSS-1 receptor) does the source give for Ac-YK(Ac)WNSFGLRY-NH2 here?
The EC50 was 0.1 nM.

With `CC(=O)N[C@@H](Cc1ccc(O)cc1)C(=O)N[C@@H](CC(N)=O)C(=O)N[C@@H](Cc1c[nH]c2ccccc12)C(=O)N[C@@H](CC(N)=O)C(=O)N[C@@H](CO)C(=O)N[C@@H](Cc1ccccc1)C(=O)NNC(=O)N[C@@H](CC(C)C)C(=O)N[C@@H](CCCNC(=N)N)C(=O)N[C@@H](Cc1ccc(O)cc1)C(N)=O` (Ac-YNWNSF[azaGly]LRY-NH2) as the compound, how does the EC50 (KiSS-1 receptor) read?
The EC50 was 0.006 nM.

What about the remaining at 6 h, 50 µM [1] of the same compound?
Its remaining at 6 h, 50 µM is 8.4%.

What about the Drug metabolism [2] of the same compound?
Its Drug metabolism is “metabolite_detected”.

Which EC50 (KiSS-1 receptor) does the source give for `CCCCCCCCCCCCCCCC(=O)NCCCC[C@H](NC(=O)[C@H](Cc1ccc(O)cc1)NC(C)=O)C(=O)N[C@@H](Cc1c[nH]c2ccccc12)C(=O)N[C@@H](CC(N)=O)C(=O)N[C@@H](CO)C(=O)N[C@@H](Cc1ccccc1)C(=O)NCC(=O)N[C@@H](CC(C)C)C(=O)N[C@@H](CCCNC(=N)N)C(=O)N[C@@H](Cc1ccc(O)cc1)C(N)=O` (Ac-YK(Palmitoyl)WNSFGLRY-NH2) here?
The EC50 was 182 nM.

Which Retention_time [3] does the source give for Ac-YNWNSF-OH here?
Its Retention_time is 9.51 min.

For `CCCCCCCCCCCCCCCC(=O)N[C@@H](CCC(=O)NCCCC[C@H](NC(=O)[C@H](Cc1ccc(O)cc1)NC(C)=O)C(=O)N[C@@H](Cc1c[nH]c2ccccc12)C(=O)N[C@@H](CC(N)=O)C(=O)N[C@@H](CO)C(=O)N[C@@H](Cc1ccccc1)C(=O)NCc1cn([C@@H](CC(C)C)C(=O)N[C@@H](CCCNC(=N)N)C(=O)N[C@@H](Cc2ccc(O)cc2)C(N)=O)nn1)C(=O)O` (Ac-YK([γGlu-Palmitoyl])WNSF[Glyψ(1,4-Tz)Leu]RY-NH2), which Time (Ovis aries [4]) is on record?
The Time was >9 h.

What about the EC50 (KiSS-1 receptor) of the same compound?
Its EC50 is 1.6 nM.

And the Activity (Ovis aries [5])?
Its Activity is “Dose-dependent effect”.

And the Activity (Ovis aries [6])?
Its Activity is “Dose-dependent effect”.

And the Activity (Ovis aries [7])?
The Activity was “Dose-dependent effect”.

What about the Activity (Ovis aries [8]) of the same compound?
Its Activity is 1.1 ng/mL.

What about the Activity (Ovis aries [9]) of the same compound?
The Activity was 5.3 ng/mL.

What about the Activity (Ovis aries [10]) of the same compound?
Its Activity is 13.3 ng/mL.

What about the “fold change (FC)” value (Ovis aries [11]) of the same compound?
The value was 25.

And the “fold change (FC)” value (Ovis aries [12])?
Its value is 40.

And the Activity (Ovis aries [13])?
The Activity was 274 ng·min/mL.

And the Activity (Ovis aries [14])?
The Activity was 2400 ng·min/mL.

And the Activity (Ovis aries [15])?
The Activity was “inactive”.

And the Activity (Ovis aries [16])?
The Activity was “inactive”.

And the Activity (Ovis aries [17])?
Its Activity is “Active”.

What about the EC50 [18] of the same compound?
The EC50 was 222 nM.

What about the Ratio EC50 (Homo sapiens) of the same compound?
The Ratio EC50 was > 100.

With `CCCCCCCCCCCCCCCC(=O)NCCCC[C@H](NC(=O)[C@H](CC(N)=O)NC(=O)[C@H](Cc1ccc(O)cc1)NC(C)=O)C(=O)N[C@@H](CC(N)=O)C(=O)N[C@@H](CO)C(=O)N[C@@H](Cc1ccccc1)C(=O)NCC(=O)N[C@@H](CC(C)C)C(=O)N[C@@H](CCCNC(=N)N)C(=O)N[C@@H](Cc1ccc(O)cc1)C(N)=O` (Ac-YNK(Palmitoyl)NSFGLRY-NH2) as the compound, how does the EC50 (KiSS-1 receptor) read?
Its EC50 is > 500 nM.

For `CCCCCCCCCCCCCCCC(=O)N[C@@H](CCC(=O)NCCCC[C@H](NC(=O)[C@H](Cc1ccc(O)cc1)NC(C)=O)C(=O)N[C@@H](Cc1c[nH]c2ccccc12)C(=O)N[C@@H](CC(N)=O)C(=O)N[C@@H](CO)C(=O)N[C@@H](Cc1ccccc1)C(=O)NCC(=O)N[C@@H](CC(C)C)C(=O)N[C@@H](CCCNC(=N)N)C(=O)N[C@@H](Cc1ccc(O)cc1)C(N)=O)C(=O)O` (Ac-YK([γGlu-Palmitoyl])WNSFGLRY-NH2), which EC50 (KiSS-1 receptor) is on record?
The EC50 was 2.9 nM.

For `CC(C)C[C@H](N)C(=O)N[C@@H](CCCNC(=N)N)C(=O)N[C@@H](Cc1ccc(O)cc1)C(N)=O` (H-Leu-Arg-Tyr-NH2), which Retention_time [3] is on record?
Its Retention_time is 7.57 min.

For Ac-YNWNK(Ac)FGLRY-NH2, which EC50 (KiSS-1 receptor) is on record?
The EC50 was 7.2 nM.
